Our source for the IC50 and inhibition values is ChEMBL document CHEMBL2176903, “P2-substituted N-acylprolylpyrrolidine inhibitors of prolyl oligopeptidase: biochemical evaluation, binding mode determination, and assessment in a cellular model of synucleinopathy” (J Med Chem, 2012).

A short description of assay [1]: Inhibition of bovine testes DPP9 assessed as pNA release from Ala-Pro- p-nitroanilide substrate pre-incubated with enzyme for 15 min prior to substrate addition by […]. The arrangement: species or system Bos taurus.
The target in another assay is Dipeptidyl peptidase 2 (Homo sapiens, UniProt Q9UHL4). Put plainly: Inhibition of human seminal plasma DPP2 assessed as pNA release from Lys-Ala-p-nitroanilide substrate pre-incubated with enzyme for 15 min prior to substrate addition by […].
A further assay deals with Dipeptidyl peptidase 4 (Homo sapiens, UniProt P27487). Put plainly: Inhibition of human seminal plasma DPP4 assessed as pNA release from Gly-Pro-p-nitroanilide substrate pre-incubated with enzyme for 15 min prior to substrate addition by […].
Chain of Dipeptidyl peptidase 4 (P27487 whole entry): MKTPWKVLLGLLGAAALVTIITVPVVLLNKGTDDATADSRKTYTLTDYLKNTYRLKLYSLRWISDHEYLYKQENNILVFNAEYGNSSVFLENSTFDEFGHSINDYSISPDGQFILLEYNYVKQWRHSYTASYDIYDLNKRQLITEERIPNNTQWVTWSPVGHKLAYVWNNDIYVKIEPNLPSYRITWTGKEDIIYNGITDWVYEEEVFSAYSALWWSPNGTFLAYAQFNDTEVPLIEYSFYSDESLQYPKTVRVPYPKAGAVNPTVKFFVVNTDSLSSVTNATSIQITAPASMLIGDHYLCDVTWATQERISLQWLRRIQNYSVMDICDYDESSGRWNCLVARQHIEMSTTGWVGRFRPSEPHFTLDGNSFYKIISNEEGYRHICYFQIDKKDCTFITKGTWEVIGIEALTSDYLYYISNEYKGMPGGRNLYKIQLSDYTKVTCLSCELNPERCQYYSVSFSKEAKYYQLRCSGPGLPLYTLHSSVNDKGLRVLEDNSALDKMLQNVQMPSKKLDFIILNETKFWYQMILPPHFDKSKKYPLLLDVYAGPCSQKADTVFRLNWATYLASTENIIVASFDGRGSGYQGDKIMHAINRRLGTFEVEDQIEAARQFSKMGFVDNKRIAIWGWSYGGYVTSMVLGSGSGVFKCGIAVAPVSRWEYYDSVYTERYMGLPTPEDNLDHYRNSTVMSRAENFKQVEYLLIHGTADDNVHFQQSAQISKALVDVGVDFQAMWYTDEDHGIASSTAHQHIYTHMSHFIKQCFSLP
The target in another assay is T1, Prolyl endopeptidase FAP (Mus musculus, UniProt P97321).
T1 sequence (P97321 whole entry): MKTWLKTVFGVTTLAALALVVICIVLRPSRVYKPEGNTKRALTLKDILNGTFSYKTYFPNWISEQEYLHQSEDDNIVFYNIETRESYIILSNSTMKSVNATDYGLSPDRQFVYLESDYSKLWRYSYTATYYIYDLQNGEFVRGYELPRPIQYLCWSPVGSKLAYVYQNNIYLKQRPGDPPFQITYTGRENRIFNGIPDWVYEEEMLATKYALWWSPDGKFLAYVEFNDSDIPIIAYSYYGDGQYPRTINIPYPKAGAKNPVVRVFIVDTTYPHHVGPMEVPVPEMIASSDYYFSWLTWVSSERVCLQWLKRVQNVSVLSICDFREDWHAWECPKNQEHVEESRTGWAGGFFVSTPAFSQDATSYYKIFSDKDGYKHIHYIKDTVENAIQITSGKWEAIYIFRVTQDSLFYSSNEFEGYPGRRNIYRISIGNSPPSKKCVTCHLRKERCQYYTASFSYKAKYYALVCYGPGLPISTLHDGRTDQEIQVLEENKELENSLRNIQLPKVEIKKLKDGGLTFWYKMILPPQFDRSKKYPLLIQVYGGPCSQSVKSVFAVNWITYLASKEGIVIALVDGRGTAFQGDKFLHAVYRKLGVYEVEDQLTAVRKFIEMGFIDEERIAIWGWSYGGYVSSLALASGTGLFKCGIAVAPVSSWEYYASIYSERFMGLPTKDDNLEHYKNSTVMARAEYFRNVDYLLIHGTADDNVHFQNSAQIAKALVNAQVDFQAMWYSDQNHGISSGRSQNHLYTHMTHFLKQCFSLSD
Put plainly: Inhibition of mouse recombinant FAP expressed in HEK293 cells assessed as pNA release from Ala-Pro-p-nitroanilide pre-incubated with enzyme for 15 mins prior to substrate addition by […]. Type of assay: cell-based.

In assay [2] the target is T2, Prolyl endopeptidase (Homo sapiens) (UniProt P48147).
T2 sequence (whole entry): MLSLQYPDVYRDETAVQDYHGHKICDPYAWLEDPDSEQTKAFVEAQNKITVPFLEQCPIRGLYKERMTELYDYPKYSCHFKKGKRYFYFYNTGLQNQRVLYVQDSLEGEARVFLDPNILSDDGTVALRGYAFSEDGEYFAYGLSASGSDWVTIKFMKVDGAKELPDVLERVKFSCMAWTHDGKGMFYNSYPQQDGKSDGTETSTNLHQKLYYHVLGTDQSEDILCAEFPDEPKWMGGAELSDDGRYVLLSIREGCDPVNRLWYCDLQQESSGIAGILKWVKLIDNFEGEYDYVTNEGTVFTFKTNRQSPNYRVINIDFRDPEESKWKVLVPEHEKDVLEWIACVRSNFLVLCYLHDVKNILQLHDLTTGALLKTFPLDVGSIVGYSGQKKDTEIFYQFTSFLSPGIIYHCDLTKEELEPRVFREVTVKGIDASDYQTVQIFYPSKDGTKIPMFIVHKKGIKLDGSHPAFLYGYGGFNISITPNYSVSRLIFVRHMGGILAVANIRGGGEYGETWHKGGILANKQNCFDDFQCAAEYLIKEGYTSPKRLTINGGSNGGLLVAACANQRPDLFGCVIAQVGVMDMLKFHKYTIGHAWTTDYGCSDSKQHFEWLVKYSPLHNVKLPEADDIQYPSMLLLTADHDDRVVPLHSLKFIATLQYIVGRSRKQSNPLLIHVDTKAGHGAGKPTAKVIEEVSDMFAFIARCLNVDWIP
Put plainly: Inhibition of PREP in human SH-SY5Y cellular model of synucleinopathy over-expressing alpha-synuclein assessed as reduction in alpha-synuclein aggregation 0.1 to 9 uM incubated for 3 days under oxidative stress condition by high content multiparametric method. The method, boiled down:
(§1)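 SH-SY5Y neuroblastoma cells overexpressing α-SYN were incubated with inhibitor for 3 days under oxidative stress from H₂O₂ plus FeCl₂. Aggregates were detected by thioflavin S staining. Late apoptosis was scored as nuclear condensation and fragmentation. Quantification used automated high-content imaging. Values are % of cells relative to the 1% DMSO control. Significance was tested by ANOVA with Dunnett's post-test (5% level).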

The target of the next assay is Prolyl endopeptidase (Sus scrofa, UniProt P23687). Put plainly: Inhibition of pig PREP expressed in Escherichia coli using Z-Gly-Pro-p-nitroanilide substrate.
Chain of Prolyl endopeptidase (P23687 whole entry): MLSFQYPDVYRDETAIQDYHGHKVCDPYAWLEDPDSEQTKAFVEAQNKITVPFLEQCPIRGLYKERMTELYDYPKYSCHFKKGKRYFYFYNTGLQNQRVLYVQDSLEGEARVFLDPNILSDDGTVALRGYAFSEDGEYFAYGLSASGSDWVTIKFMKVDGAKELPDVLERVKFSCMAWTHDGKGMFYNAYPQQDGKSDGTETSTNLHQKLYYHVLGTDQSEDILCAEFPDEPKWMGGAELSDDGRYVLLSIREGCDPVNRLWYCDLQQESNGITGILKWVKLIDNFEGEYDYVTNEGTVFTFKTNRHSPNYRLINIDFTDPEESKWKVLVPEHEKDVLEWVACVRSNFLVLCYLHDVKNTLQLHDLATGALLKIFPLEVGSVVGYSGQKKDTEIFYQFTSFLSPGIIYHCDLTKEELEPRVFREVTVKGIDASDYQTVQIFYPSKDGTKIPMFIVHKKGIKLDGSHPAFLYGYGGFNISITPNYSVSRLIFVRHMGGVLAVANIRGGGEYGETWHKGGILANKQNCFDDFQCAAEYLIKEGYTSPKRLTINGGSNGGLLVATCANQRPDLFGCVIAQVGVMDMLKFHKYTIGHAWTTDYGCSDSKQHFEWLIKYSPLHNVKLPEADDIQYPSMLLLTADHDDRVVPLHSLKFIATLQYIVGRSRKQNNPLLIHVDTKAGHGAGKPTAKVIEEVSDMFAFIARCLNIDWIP
Assay [3] deals with T2, Prolyl endopeptidase (Homo sapiens). Put plainly: Inhibition of PREP in human SH-SY5Y cellular model of synucleinopathy over-expressing alpha-synuclein assessed as reduction in late apoptotic level 0.1 to 9 uM incubated for 3 days under oxidative stress condition by high content multiparametric method. Summed up:
as §1

Calls of active or inactive are those of the source. The rule behind the calls is not given here.

What is called IC50 is the midpoint of a concentration-inhibition curve. On to `N#C[C@@H]1CCCN1C(=O)[C@@H]1C[C@H](N=[N+]=[N-])CN1C(=O)CCCc1ccccc1`, for which the concentration for half-maximal inhibition (IC50) was > 100 µM in assay [1]; > 100 µM at Dipeptidyl peptidase 2; > 100 µM on Dipeptidyl peptidase 4; > 100 µM on Prolyl endopeptidase FAP; 0.003 µM against Prolyl endopeptidase. Further, the inhibition result in assay [2] and in assay [3] was “Active” throughout.
As to `CC(C)(C)OC(=O)NCc1cn([C@H]2C[C@@H](C(=O)N3CCC[C@H]3C#N)N(C(=O)CCCc3ccccc3)C2)nn1`, the half-maximal inhibitory concentration (IC50) in assay [1] is > 100 µM; on Dipeptidyl peptidase 2, > 100 µM; at Dipeptidyl peptidase 4, > 100 µM; at Prolyl endopeptidase FAP, > 100 µM; against Prolyl endopeptidase, 0.009 µM. Moreover, the inhibition result in assay [2] and in assay [3] was “Active” throughout.
As to `O=C([C@@H]1C[C@H](n2cc(-c3ccccc3Cl)nn2)CN1C(=O)CCCc1ccccc1)N1CCCC1`, the IC50 in assay [1] is > 100 µM; at Dipeptidyl peptidase 2 it was > 10 µM; at Dipeptidyl peptidase 4, > 100 µM; at Prolyl endopeptidase FAP, > 5 µM; on Prolyl endopeptidase it was 0.023 µM.
On to `O=C([C@@H]1C[C@H](n2cc(-c3ccc(Br)cc3)nn2)CN1C(=O)CCCc1ccccc1)N1CCCC1`, for which the IC50 in assay [1] was > 10 µM; on Dipeptidyl peptidase 2, > 100 µM; on Dipeptidyl peptidase 4 it was > 100 µM; at Prolyl endopeptidase FAP, > 100 µM; on Prolyl endopeptidase, 0.014 µM.
For the compound `O=C([C@@H]1C[C@H](n2cc(CN3CCNCC3)nn2)CN1C(=O)CCCc1ccccc1)N1CCCC1`, the half-inhibitory concentration (IC50) was 1.3 µM in assay [1]; > 100 µM at Dipeptidyl peptidase 2; > 100 µM at Dipeptidyl peptidase 4; > 100 µM on Prolyl endopeptidase FAP; 0.1 µM on Prolyl endopeptidase.
